# Screens: PubChem BioAssay, Broad Institute
# SIRT5 block: SIRT5 desuccinylase inhibitors, primary screen, biochemical, fluorescence imaging, single point, set 5; Purified SirT5, succinyl-peptide AMC, trypsin-coupled fluorescence; inhibition, % at 15 µM; 330,000 compounds, 1.1% hits; AID 652115, 2013; in the data active means inhibition above about 15%
# Target sequence (Q9NXA8 whole entry, looked up): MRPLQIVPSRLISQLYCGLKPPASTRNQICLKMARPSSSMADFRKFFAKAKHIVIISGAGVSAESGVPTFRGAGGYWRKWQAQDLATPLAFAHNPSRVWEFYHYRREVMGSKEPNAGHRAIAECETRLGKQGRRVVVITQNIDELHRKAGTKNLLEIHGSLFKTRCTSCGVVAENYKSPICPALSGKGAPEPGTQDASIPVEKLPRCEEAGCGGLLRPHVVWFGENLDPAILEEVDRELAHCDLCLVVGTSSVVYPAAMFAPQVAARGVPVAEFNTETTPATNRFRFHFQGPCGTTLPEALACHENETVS
# S100A4 MyoIIA: inhibitors of S100A4-myosin IIA peptide binding, primary screen, biochemical, fluorescence polarization, TAMRA-MyoIIA peptide. Protein S100-A4 (Homo sapiens), P26447. inhibition, % at 10.7 µM. 360,000 compounds, 0.14% hits. AID 652163, 2013;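 active means mean inhibition of at least 70% across replicates, with every replicate also reaching that level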
# Target sequence (P26447 whole entry, looked up): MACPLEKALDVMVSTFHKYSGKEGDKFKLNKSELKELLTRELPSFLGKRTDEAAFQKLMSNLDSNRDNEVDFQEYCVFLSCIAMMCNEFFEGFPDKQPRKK
#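 System – human S100A4 monomer protein, biochemical binding assay · Buffer or medium – Calcium-containing HEPES buffer, pH 7.2 · Timing – 5 min between mix addition and reading · Also added – TAMRA-labelled myosin IIA heavy-chain peptide probe, 5 nM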
# miR-122 sensor: miR-122 Renilla sensor signal increase in Huh7, primary screen, miR-122 inhibitor project, cell-based, single point, plate reader. Huh7 miR-122 Renilla luciferase sensor, 48 h; neutral wells = 0, positive control = 100. activation (reporter increase), % at 12.5 µM. 340,000 compounds, 0.3% hits;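 active means mean replicate activation score at least 90 and every replicate individually at or above 90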;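 further: higher luciferase means less miR-122 activity so hits act as miR-122 inhibitors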
# E-selectin induc: E-selectin induction in HUVECs, primary screen, imaging, HUVEC, immunofluorescence imaging, single point; P16581; normalized: neutral wells 0, TNF-alpha wells 100; 260,000 compounds, 0.37% hits; activation, % at 7.58 µM; AID 686992, 2013;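 active means mean E-selectin-positive cell signal at least 10% of the positive control, reached in at least 60% of replicates, without over 20% cell loss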
#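 assay system = HUVEC, human umbilical vein endothelial cells | input = 3,000 HUVEC seeded per well | medium = EGM-2 growth medium on 0.1% gelatin-coated wells | dosing = one compound dose added by pin transfer | signal = immunofluorescence imaging | read-out basis = % PE-positive cells | control set = TNF-alpha, DMSO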
# FGF22 binding: binders of human FGF22 protein, primary screen, FGF22 synaptogenesis inhibitor project, biophysical, thermal shift, single point; activity (Tm shift, normalised), % at 9.99 µM; 340,000 compounds, 1.5% hits; Fibroblast growth factor 22 (Homo sapiens), Q9HCT0; recombinant FGF22 thermal shift, SYPRO orange fluorescence; percent of sucrose octasulfate shift, DMSO zero;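 active means mean Tm shift, scaled 0 neutral to 100 positive control, at about 1.3% or above, every replicate too, limit read from the data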
# * hit, by the source's call; . = no result given; [ ] = dose if it differs, or a comment. A selection: hits, their analogues and other compounds. The true share with any hit is near 2.5%.
SMILES,SIRT5 block,S100A4 MyoIIA,miR-122 sensor,E-selectin induc,FGF22 binding
C[C@H]1CN([C@@H](C)CO)C(=O)Cc2cc(NC(=O)Nc3cccc4ccccc34)ccc2O[C@H]1CN(C)Cc1ccccc1,0.3,0.7,-8.6[16.7 µM],0.3,-0.8
COCC(C)n1c(SCC(=O)NC(=O)Cc2ccccc2)nc2ccccc2c1=O (centres undefined),-1.9,-8.8,143.9*,-2.3,-0.1
C[C@@H]1CN([C@@H](C)CO)C(=O)c2cccc(NS(C)(=O)=O)c2O[C@H]1CN(C)Cc1ccc(C(=O)Nc2ccccc2N)cc1,-1.6,-29.8,.,.,-0.3
Cc1noc(C)c1NC(=O)N(C)C[C@H]1Oc2c(NC(=O)Nc3ccc4c(c3)OCO4)cccc2C(=O)N([C@@H](C)CO)C[C@@H]1C,-2.7,9.7,4.1[16.7 µM],0.1,-0.5
C[C@H](CO)N1C[C@H](C)[C@@H](CN(C)C(=O)NC2CCCCC2)Oc2c(NC(=O)NC3CCCCC3)cccc2C1=O,-5.9,11.2,3.1[16.7 µM],0.1,0.0
C[C@H](CO)N1C[C@H](C)[C@@H](CN(C)S(=O)(=O)c2ccc(Cl)cc2)Oc2ccc(NC(=O)CCCCCC(=O)Nc3ccccc3N)cc2CC1=O,.,.,0.4[16.7 µM],-4.7,.
CC(C)NC(=O)N[C@H]1CC[C@H](CCNC(=O)C2CCCC2)O[C@@H]1CO,24.7*,-4.0,.,0.1,-0.2
Cc1c(-c2cccc(NC(=O)c3ccco3)c2)nc2ncccn12,-62.5,-2.5,.,-0.1,44.3*
COc1ccc(-c2nc3cc(C)c(Br)c(C)n3c2Cc2ccc(C)cc2)cc1OC,4.1,-3.5,20.3,0.0,-0.2
Cc1noc(C)c1S(=O)(=O)Nc1ccc2c(c1)C(=O)N([C@@H](C)CO)C[C@H](C)[C@H](CN(C)Cc1ccc(C(=O)O)cc1)OCCCC[C@H](C)O2,-3.1,-14.4,6.8[16.7 µM],0.5,1.3*
CC1(C)CC2CC(C)(CN2C(=O)c2cc(-c3ccccc3O)on2)C1 (centres undefined),15.7*,-4.0,-2.7,0.3,-0.2
CO[C@H]1CN(C)C(=O)c2ccc(NC(=O)Nc3c(C)noc3C)cc2OC[C@H](C)N(CC2CC2)C[C@@H]1C,2.5,13.5,.,0.0,0.2
Cc1ccccc1NC(=O)COC(=O)CCc1c[nH]c2ccccc12,8.2,-0.5,.,1.3,0.0
COc1ccc2c3c(n(C)c2c1)[C@H](CO)N(CC1CCOCC1)CC31CN(CC2CCOCC2)C1,.,2.6,.,-0.1,0.0
COc1ccc(S(=O)(=O)Nc2ccc3c(c2)CC(=O)N([C@@H](C)CO)C[C@H](C)[C@@H](CN(C)C(=O)NC2CCCCC2)O3)cc1,-0.2,-14.4,4.8[16.7 µM],79.2*,-0.1
N#C/C(=C\c1ccc2c(c1)OCCO2)C(=O)Nc1nccs1,-1.1,3.6,0.8,.,-0.3
COc1ccc(CC2(CO)CCN(Cc3cnn(-c4ccccc4)c3)CC2)cc1,-4.6,-0.5,.,.,0.2
O=C(Nc1cccc(Cl)c1)N[C@H]1CC[C@H](CCNC(=O)C2CCCC2)O[C@H]1CO,6.4,131.9*,43.7[16.7 µM],0.1,-0.6
CSc1ncnc2c1ncn2CCCN1CCN(Cc2cccc3ccccc23)CC1,-5.2,-4.2,-5.4,0.1,-0.1
Cc1ccc(S(=O)(=O)N(C)C[C@H]2Oc3ccc(NC(=O)NC4CCCCC4)cc3CC(=O)N([C@@H](C)CO)C[C@H]2C)cc1,2.9,8.6,-2.6[16.7 µM],1.6,0.1
COc1ccc(-c2ccc([C@@H]3[C@@H](CO)N4C(=O)CN(Cc5ccc(F)cc5)C[C@@H]34)cc2)cc1,0.7,-6.8,.,-0.5,.
COc1cc(OC)c(NS(=O)(=O)c2cc(C(=O)OCC(=O)NCC3CCCO3)ccc2OC)cc1Cl (centres undefined),31.3*,0.9,.,.,0.2
CO[C@H]1CN(C)C(=O)c2cc(NC(=O)CC(F)(F)F)ccc2OC[C@H](C)N(C(C)=O)C[C@@H]1C,16.1*,-6.2,.,-0.1,0.3
CSc1ccc(/C=C2\C(=N)N3N=C(CC(=O)N4CCOCC4)SC3=NC2=O)cc1,-7.6,-4.0,9.9,0.0,0.3
C[C@@H]1CN([C@@H](C)CO)S(=O)(=O)c2ccc(C3=CCCCC3)cc2O[C@@H]1CN(C)Cc1ccncc1,4.9,-1.7,2.9[16.7 µM],-0.1,0.0
